Assay results of several laboratories.
Target: Megakaryocyte-associated tyrosine-protein kinase (MATK, Homo sapiens, UniProt P42679)
Residues used in one study (P42679 1-507): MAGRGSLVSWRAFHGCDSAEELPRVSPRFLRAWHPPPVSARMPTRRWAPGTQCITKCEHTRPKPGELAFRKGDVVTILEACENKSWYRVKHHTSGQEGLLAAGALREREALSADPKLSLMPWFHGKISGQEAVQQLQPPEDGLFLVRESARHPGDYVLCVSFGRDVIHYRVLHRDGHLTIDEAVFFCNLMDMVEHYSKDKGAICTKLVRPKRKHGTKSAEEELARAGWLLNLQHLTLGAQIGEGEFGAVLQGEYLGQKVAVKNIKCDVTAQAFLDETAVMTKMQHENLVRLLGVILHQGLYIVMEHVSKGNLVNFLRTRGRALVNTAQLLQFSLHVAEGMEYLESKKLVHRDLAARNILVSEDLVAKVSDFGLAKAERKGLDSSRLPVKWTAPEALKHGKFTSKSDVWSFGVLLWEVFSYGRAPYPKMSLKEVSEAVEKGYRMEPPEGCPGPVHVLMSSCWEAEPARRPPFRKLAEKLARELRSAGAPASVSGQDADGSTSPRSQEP

Structure (SMILES)	assay	setting	measurement	result
CNC(=O)c1ccc(Nc2ncc(C(F)(F)F)c(NCc3nccnc3N(C)S(C)(=O)=O)n2)cc1	cell-free assay, competition with immobilised ligand	0.1 µM	remaining binding	37%
Cc1cnn2ncc(-c3ccnc(N(C)C)n3)c2c1	binding	1 µM	remaining binding	100%
CCCS(=O)(=O)Nc1ccc(F)c(C(=O)c2c[nH]c3ncc(-c4ccc(Cl)cc4)cc23)c1F	enzyme activity, inhibitor	1 µM	inhibition	< 20%
CC(C)(C)c1nc(-c2cccc(NS(=O)(=O)c3c(F)cccc3F)c2F)c(-c2ccnc(N)n2)s1	enzyme activity, inhibitor, radiometric	1 µM	remaining activity	90%
CNC(=O)c1cc(Oc2ccc(NC(=O)Nc3ccc(Cl)c(C(F)(F)F)c3)cc2)ccn1	cell-free assay	0.5 µM	remaining signal	114%
CC1=C(C#N)C(c2ccc3c(c2)c(NC(=O)c2ccccc2C)nn3C)C(C#N)=C(C)N1	cell-free assay, competition with immobilised ligand	1 µM	remaining binding	79%
O=C1NC(=O)c2cc(Nc3ccc(F)cc3)c(Nc3ccc(F)cc3)cc21	cell-free assay	0.5 µM	remaining signal	93.5%
Cc1sc(C(=O)NC2COC2)cc1-n1cc(NC(=O)Nc2c(F)cccc2Cl)cn1	enzyme activity, inhibitor	10 µM	remaining activity	97.8%
Cc1ccc(C(=O)Nc2ccc(CN3CCN(C)CC3)c(C(F)(F)F)c2)cc1C#Cc1cnc2cccnn12	enzyme activity, inhibitor	23.5 nM	remaining activity	52%
COc1cc2ncnc(Nc3ccc(Oc4ccccc4)c(C)c3C)c2cc1OC	enzyme activity, inhibitor	1 µM	inhibition	-2%
O=C(Nc1cnn(-c2csc(C(=O)NC3COC3)c2)c1)Nc1c(F)cccc1Cl	enzyme activity, inhibitor	5 µM	remaining activity	100%
CN(C(=O)c1ccccc1)c1cc(N(C)c2ccc3c(c2)CCc2ccc(C(=O)NCCN4CCOCC4)cc2C3=O)ccc1F	cell-free assay, competition with immobilised ligand	1 µM	remaining binding	84%
